# Rows were chosen to be rich in hits. Some 2.1% of all compounds tested hit in one or more screens of this group.
# C2C12 statin = protects C2C12 myotubes from simvastatin toxicity. rescue of ATP level, % at 7.49 µM. ATP luminescence, 48 h; scaled: DMSO 0, geranylgeraniol control 100. AID 602340. hit rate 0.78% among 330,000;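 active means mean ATP rescue above about 67%, or every replicate alone reaching that limit, limit read from the data, passing the limit was not always enough; inconclusive means no clear call, values can overlap the other calls; inactive means mean under the limit and some replicate under it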;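 further: myotubes were challenged with 10 µM simvastatin during compound exposure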
# Cneo AK release = causes C. neoformans cell lysis; adenylate kinase release luminescence, 4 h; normalised: neutral wells 0, clomiphene wells 100; lysis activity, % at 15 µM; hit rate 0.2% among 360,000;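 active means mean lysis activity across replicates of at least 80%, whatever share of replicates individually reach that level; inactive means mean lysis activity below 80%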
#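 Material – log-phase Cryptococcus neoformans yeast cells · Input – 5 × 10^6 yeast cells/mL · Medium – fresh YPD growth medium · Doses – single compound concentration per well · Timing – static 4 h at 37 °C with compound, 1 h detection · Detection – adenylate kinase release luminescence · Read-out – signal increase indicating cell lysis · Control set – Clomiphene as positive lysis control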
# XiGFP reactiv = reactivates the inactive X chromosome in mouse fibroblasts | XiGFP mouse fibroblasts, % GFP-positive cells imaging, 3 d; cells co-treated with 5-aza-dC sensitizer; scaled so ellipticine positive control = 100% | activation, % at 7.58 µM | hit rate 0.055% among 360,000 | AID 743238;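 active means mean normalized replicate activation at least 10% and every replicate at or above 10%; inconclusive means only one of the two criteria met; inactive means mean below 10% and not all replicates reach 10%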;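 further: 0% = median of on-plate neutral control wells and 100% = ellipticine 6 µM median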
#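 System: SV40-immortalized XiGFP fibroblast cells, line 68-5-11 / Incubation: 3-day compound exposure, then 15 min fixation at room temperature / Compound: single concentration per compound, delivered by pin transfer / Buffer or medium: DMEM plus 5-aza-dC sensitizer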
# DENV2 CPE rescue = inhibitors of DENV2 cytopathic effect; DENV2-infected cells, cytopathic effect rescue, plate reader; CPE inhibition, % at 9.99 µM; hit rate 1.7% among 350,000; in the data active means CPE inhibition above about 20%, passing the limit was not always enough; inconclusive means no clear call, values can overlap the other calls; tested in BHK-21 cells;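 further: 0% = median of neutral control wells and 100% = median of positive control wells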
# Numbers without * were called inactive; ? = inconclusive; . = no result shown.
SMILES,C2C12 statin,Cneo AK release,XiGFP reactiv,DENV2 CPE rescue
C[C@@H]1CN([C@@H](C)CO)C(=O)c2cc(-c3ccc(F)cc3)cnc2O[C@@H]1CN(C)C(=O)c1ccc(F)cc1,8,27,-1,10
N#C[C@H]1[C@H](c2ccc(-c3ccc(F)cc3)cc2)[C@@H](CO)N1C(=O)Cc1ccccc1,70*,18,0,-7
Cc1noc(C)c1S(=O)(=O)Nc1ccc2c(c1)CC(=O)N([C@@H](C)CO)C[C@@H](C)[C@@H](CN(C)Cc1ccc(Cl)c(Cl)c1)O2,?,-4,0,1
Cc1ccc2[nH]c(-c3ccccc3)cc(=O)c2c1,-73,-3,0,111*
N#Cc1ccc(-c2ccc(C3[C@H]4CNC[C@@H]3N4C(=O)NC3CCCCC3)cc2)cc1 (stereo not given in full),.,.,0,23*
C/C=C/c1cnc2c(c1)C(=O)N([C@@H](C)CO)C[C@H](C)[C@H](CN(C)C(=O)c1ccc3c(c1)OCO3)O2,17,4,0,-8
CCCCN(CCNP(=O)(OCC)OCC)CP(=O)(OCC)OCC,72*,1,.,.
Cc1cccc2c1cnn2C(=O)Nc1ccc(Br)cc1F,99*,-1,0,-6
C[C@@H]1CCCCO[C@H](CN(C)Cc2ccc(Cl)c(Cl)c2)[C@@H](C)CN([C@@H](C)CO)C(=O)c2cc(NS(=O)(=O)c3ccc(F)cc3)ccc2O1,.,.,0,31*
CS(=O)(=O)N[C@@H]1C[C@@H]2O[C@@H](CO)CC[C@@H]2O[C@@H]1CCc1ccc(-c2ccccc2F)cc1,.,.,.,21*
CCCC#Cc1ccc2c(c1)O[C@H](CN(C)C(=O)C1CC1)[C@@H](C)CN([C@@H](C)CO)S2(=O)=O,4,0,0,-6
C[C@H]1CN([C@@H](C)CO)C(=O)c2cc(NC(=O)Cc3ccccc3)ccc2O[C@@H]1CN(C)C(=O)Nc1ccccc1,-7,3,0,-7
COc1ccc(NC(=O)Cn2nc3n(c2=S)CCC3)cc1,100*,2,.,.
CCC1=C(OC(=O)N(CC)CC)N2C(=O)OC(=NCC(=O)OC)[C@]2(Cc2ccccc2)[C@H]2C1=CC[C@H]1C(=O)N(C)C(=O)[C@H]12,4,-1,0,7
COc1ccc(S(=O)(=O)Nc2ccc3c(c2)C(=O)N([C@@H](C)CO)C[C@H](C)[C@H](CN(C)C(=O)Nc2ccc(C(F)(F)F)cc2)O3)cc1,.,8,-1,-1
COCC(=O)N(C)C[C@@H]1Oc2ncc(C#CC3(O)CCCC3)cc2C(=O)N([C@@H](C)CO)C[C@H]1C,-1,-4,-1,41*
COC(=O)[C@]1(Cc2ccccc2CN=[N+]=[N-])N=C(c2ccc(OCCCO)cc2)O[C@@H]1c1ccccc1,.,-10,.,-2
Cc1cc(O)c(C2=Nc3ccccc3SC(c3ccc(Cl)cc3)C2)c(=O)o1 (stereo not given),.,.,0,.
COc1cc(OC)cc(-c2c(-c3cccs3)c3cc(-c4ccn[nH]4)ccc3n2C)c1,2,-1,0,33*
CCCC(=O)Nc1ccc2c(c1)C(=O)N(C)C[C@H](OC)[C@H](C)CN(Cc1ccccc1)[C@H](C)CO2,3,4,0,-16
CC1(O)CC(c2ccc(Cl)cc2)=NN1C(=O)c1ccc(Cl)cc1 (stereo not given),-5,1,0,-4
COC(=O)Cn1c2ccccc2c2nc(=O)cc(C)n21,.,.,0,6
COc1ccc(-c2ccc3c(c2)O[C@H](CN(C)C(C)=O)[C@H](C)CN([C@@H](C)CO)S3(=O)=O)cc1,23,48,-1,-5
O=c1[nH]c(=S)[nH]c2c1C(c1ccc(Cl)cc1)OC(CCc1ccccc1)C2 (stereo not given),3,3,0,101*
COc1cccc(C(=O)Nc2ccc3c(c2)C(=O)N(C)C[C@H](OC)[C@H](C)CN(C(=O)C2CCCC2)[C@@H](C)CO3)c1,-3,-1,0,38*
SMILES,C2C12 statin,Cneo AK release,XiGFP reactiv,DENV2 CPE rescue
C[C@@H]1CN([C@H](C)CO)C(=O)Cc2cc(NC(=O)Cc3cn(C)c4ccccc34)ccc2O[C@H]1CN(C)Cc1ccc(C(=O)Nc2ccccc2N)cc1,-6,57,0,-11
O=C(Nc1ccc2c(c1)[C@@H]1C[C@H](CC(=O)N3CCOCC3)O[C@H](CO)[C@@H]1O2)NC1CCCC1,-6,-5,0,2
Cc1c(C(=O)NCc2ccc(C#N)cc2)sc(=O)n1Cc1ccccn1,-18,-1,0,21*
CC(C)NC(=O)N(C)C[C@@H]1Oc2ccc(NS(=O)(=O)c3cccs3)cc2CC(=O)N([C@@H](C)CO)C[C@@H]1C,-2,0,0,22*
Cc1ccccc1-n1cnc2c(sc3nc(N4CCOCC4)c4c(c32)CCCC4)c1=O,.,.,0,42*
O=C(Cc1ccccc1)N[C@H]1C=C[C@@H](CC(=O)N2CCOCC2)O[C@H]1CO,-8,93*,1,53*
COCCCn1c(SCC(=O)NCc2ccco2)nc2sc3c(c2c1=O)CCC3,132*,2,.,.
Cc1cc(C)c(C)c(S(=O)(=O)NCC(=O)N2CCCC2)c1C,115*,-1,.,.
CO[C@@H]1CN(C)C(=O)c2ccc(NC(=O)c3ccccc3)cc2OC[C@H](C)N(C(=O)C2CC2)C[C@H]1C,10,-3,0,.
COc1ccc(S(=O)(=O)Nc2ccc3c(c2)C(=O)N([C@H](C)CO)C[C@H](C)[C@@H](CN(C)C(=O)Nc2ccc(C(F)(F)F)cc2)OCCCC[C@H](C)O3)cc1,-28,-1,0,6
Cc1ccc(C2=C(O)C(=O)C(c3ccc(C)cc3)=C(O)C2=O)cc1,.,.,0,56*
COc1ccc(S(=O)(=O)Nc2ccc3c(c2)C(=O)N([C@H](C)CO)C[C@H](C)[C@@H](CN(C)Cc2ccc(C(=O)O)cc2)OCCCC[C@@H](C)O3)cc1,.,53,0,33*
CC(C)C#Cc1ccc([C@@H]2[C@H]3CN(C(=O)c4ccc(F)cc4)CCCCN3[C@H]2CO)cc1,-15,0,0,8
COC(=O)[C@]12CCCCC=C1N(Cc1cccc3ccccc13)C(=O)[C@H](CC(=O)NCCC(C)C)C2,.,.,0,109*
O=C(O)C[C@H]1C[C@H]2c3cc(NC(=O)NC4CCCC4)ccc3O[C@H]2[C@H](CO)O1,2,-1,0,36*
Cc1ccccc1-c1cnc2c(c1)C(=O)N([C@@H](C)CO)C[C@H](C)[C@@H](CN(C)C(=O)c1ccncc1)O2,13,-1,1,8
CCCCN(CC)CCNC(=O)c1cc2c(=O)n(CC)c3ccccc3c2s1,7,-1,0,-9
Cc1noc(C)c1S(=O)(=O)Nc1ccc2c(c1)C(=O)N([C@H](C)CO)C[C@H](C)[C@H](CN(C)C(=O)C1CCCCC1)OCCCC[C@@H](C)O2,.,6,0,47*
CCCCCCN1Cc2ccccc2C1,106*,1,.,.
CCc1nnc(NS(=O)(=O)c2ccc(N/C=C(\C=O)c3nc4cc(Cl)ccc4o3)cc2)s1,93*,3,0,3
CO[C@@H]1CC[C@@H]2CCOc3c(C#N)cccc3C(=O)N(C)[C@@H](C)C(=O)N(C)C[C@H]1O2,4,3,0,-3
O=C(NCC[C@@H]1CC[C@H](NS(=O)(=O)c2ccc(F)cc2)[C@H](CO)O1)c1ccc2c(c1)OCO2,1,-5,0,3
COc1ccc(NC(=O)N(C)C[C@H]2OCCCC[C@@H](C)Oc3ccc(N(C)C)cc3C(=O)N([C@H](C)CO)C[C@H]2C)cc1,21,112*,6,8

# Assay outcomes (PubChem)
